SF-1 act: activators of human SF-1, primary screen, cell-based, CHO-K1, Gal4-SF-1 LBD, luciferase luminescence. Steroidogenic factor 1 (Homo sapiens), Q13285. CHO-K1 Gal4-SF-1 LBD luciferase reporter; % increase over DMSO SF-1-specific signal. activation, % at 10 µM. 65,000 tested, 1.9% active. AID 522, 2006;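 active = activation above the mean activation of all tested compounds plus 3 SD, cut at about 50% in these data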
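Material: CHO-K1 cells with Gal4–hSF-1 LBD chimera plus Gal4-driven luciferase / Input: 4,000 CHO-K1 cells per well / Incubation: compound exposure 20 h at 37 °C / Signal: luminescence read 15 min after SteadyLite luciferase reagent, after room-temperature equilibration / Read-out: percent activation versus DMSO / Benchmarks: DMSO negative control and −SF1 background wells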
MT1-MMP txn act: MT1-MMP promoter reporter activation – cell-based, luciferase luminescence, primary screen; 86,000 tested, 0.16% active; activation factor at 10 µM; HT1080 MT1-MMP promoter luciferase reporter, overnight; stronger effect = higher value; AID 750, 2007;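 active = activation factor of at least 2 for MT1-MMP transcription at 10 µM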
JNK3 inh: JNK3 kinase activity inhibitors, primary screen, biochemical, human, purified enzyme; inhibition, % at 8 µM; 60,000 tested, 0.61% active; HTS; Mitogen-activated protein kinase 10 (Homo sapiens), P53779; in the data active = inhibition above about 17%;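 also: 0% = DMSO and 100% = reference inhibitor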
Target sequence (P53779 whole entry, looked up): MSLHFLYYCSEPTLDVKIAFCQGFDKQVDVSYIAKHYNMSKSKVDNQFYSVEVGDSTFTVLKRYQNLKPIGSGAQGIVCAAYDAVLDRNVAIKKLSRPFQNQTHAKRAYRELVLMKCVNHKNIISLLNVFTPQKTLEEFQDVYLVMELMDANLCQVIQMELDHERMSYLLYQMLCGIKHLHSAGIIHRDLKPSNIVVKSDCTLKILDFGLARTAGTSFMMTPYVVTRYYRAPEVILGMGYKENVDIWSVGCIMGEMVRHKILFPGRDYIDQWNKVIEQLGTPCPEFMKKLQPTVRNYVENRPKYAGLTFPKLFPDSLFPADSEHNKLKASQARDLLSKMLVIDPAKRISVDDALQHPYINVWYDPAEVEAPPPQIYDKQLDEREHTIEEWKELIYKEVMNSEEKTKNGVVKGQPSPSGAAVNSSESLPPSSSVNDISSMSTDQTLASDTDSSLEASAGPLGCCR
RORa activator: activators of orphan receptor RORA, primary screen, cell-based, luminescence | Nuclear receptor ROR-alpha (Homo sapiens), P35398 | CHO-K1 Gal4-RORA LBD luciferase reporter; percent increase over mock-subtracted basal signal | activation, % at 10 µM | 65,000 tested, 1.5% active | AID 560, 2006;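 active = activation above the mean of all tested compounds plus 3 SD, cut at about 49% in these data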;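 also: 0% = DMSO-treated RORA cells and 100% = added signal equal to DMSO minus mock-transfected cells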
Starred values were filed as active, the others as inactive; x = not tested or not shown. Most compounds without a hit are left out; they make up all but 2.3% or so of the library.

SMILES | SF-1 act | MT1-MMP txn act | JNK3 inh | RORa activator
CCC(C)NC(=O)c1cc(-c2ccc(OC)cc2)on1 (stereo not drawn) | 42.6 | 1.4 | x | 59.9*
CCC(=O)Nc1cccc(-c2nc3ccccc3c(=O)o2)c1 | -22.3 | 1 | 14.7 | 2.4
O=C(NCCCn1ccnc1)Nc1cccc2ccccc12 | x | 2.1* | x | x
c1csc(CSc2nc3ccccc3s2)c1 | 52.2* | 1.7 | 1.7 | 44.6
CC1(C)CC(=O)C(C=Nc2ccc(O)cc2)=C(O)C1 | 51.4* | 1.3 | -1.3 | 35.5
Cc1ccccc1C(=O)Nc1ccc(Br)c(C)n1 | 36.2 | 1.4 | 4.8 | 55.9*
CCOc1ccc(C(CC(=O)O)NC(=O)C23CC4CC(CC(C4)C2)C3)cc1 (stereo not drawn) | x | 1.2 | x | x
COc1ccc2oc(C(=O)c3ccccc3)c(N)c2c1 | x | 2.1* | x | x
COc1ccccc1CN(Cc1cc2cc(C)ccc2[nH]c1=O)Cc1nnnn1CC1CCCO1 (stereo not drawn) | 13.7 | 1 | -0.7 | 14.4
O=C(c1ccc(-c2nnc(-c3ccccc3)o2)cc1)N1CCCCCC1 | 1.0 | 1.2 | -1.7 | 60.3*
O=C(Nc1ccc(Oc2cccc3ccccc23)cc1)c1ccco1 | x | 1.1 | x | x
O=C1CCCc2c1[nH]c1ccccc21 | 14.2 | 1.2 | 3.1 | 17.2
CCSc1nnc(-c2ccc(Cl)cc2Cl)o1 | 54.5* | 1.1 | -7.6 | 40.1
COc1ccc(-c2noc(N(C)CC(=O)Nc3cccc(C(F)(F)F)c3)n2)cc1 | 43.5 | 1 | -0.7 | 51.6*
O=Cc1cn(-c2ccccc2)nc1-c1ccc2c(c1)OCCO2 | x | 2* | x | x
Nc1cccc(-c2nc3ccccc3[nH]2)c1 | 39.1 | 1.5 | 0.0 | 48.0
COc1ccc2nc(-c3ccccc3)[nH]c2c1 | 4.6 | 0.5 | -1.5 | 0.1
CC(=O)c1c(C)[nH]c(C(=O)OCn2nnc3ccccc3c2=O)c1C | 3.4 | 1.1 | 18.4* | -14.7
COc1ccc(C)cc1-n1nnnc1SCc1nc2ccccc2s1 | 109.7* | 1.9 | -1.8 | 49.5*
O=C1OC(c2ccccc2)=C/C1=C/N1CCCCC1 | 21.6 | 1.5 | -15.9 | 71.4*
COc1ccc(OC)c2sc(N3CCCCC3)nc12 | 40.1 | 1.5 | -2.7 | 38.0
COC(=O)c1c(NC(=O)CCCC(=O)O)sc2c1CCC2 | x | 2.1* | x | x
Cc1ccc(-c2nc(Nc3ccccc3)n[nH]2)cc1 | 64.5* | 1.8 | -1.6 | 63.1*
COc1cccc(-c2cc(C(=O)Nc3ccccc3SC)no2)c1 | 47.1 | 1.4 | -3.3 | 66.1*
COc1ccc2c(c1)Cc1sc(NC(=O)c3ccco3)nc1-2 | x | 1.8 | x | x
SMILES | SF-1 act | MT1-MMP txn act | JNK3 inh | RORa activator
O=C(CCn1cnc2ccccc2c1=O)Nc1ccc(S(=O)(=O)N2CCCCC2)cc1 | 6.6 | 1.1 | 20.2* | -9.1
COc1ccccc1CNC(=O)c1cc2c(=O)n(C)c3ccccc3c2n1C | 14.4 | 1.1 | 2.3 | -1.6
CC1(C)NC(=O)N(CCCOc2ccc(Br)cc2Cl)C1=O | 64.9* | 1.4 | -6.1 | 18.7
COC(=O)c1sc2nc(-c3ccco3)ccc2c1N | 66.3* | 1 | 2.5 | 25.9
CN(C(=O)CSc1nnc(-c2ccco2)o1)C1CCCCC1 | 29.1 | 1.3 | -2.3 | 50.1*
CS(=O)(=O)c1sc2nc(-c3cccs3)cc(-c3ccccc3)c2c1N | 3.9 | 2.2* | 7.5 | -2.6
O=C(O)CCC(=O)N1CCN(c2nc3ccccc3s2)CC1 | -9.1 | 1 | -7.3 | 5.5
O=C(Nc1cccc(Cl)c1)N1CCCC1 | x | 1.1 | x | x
N#Cc1c(NC(=O)c2cc(C3CC3)on2)sc2c1CCC2 | 80.0* | 1.1 | -6.3 | 25.8
Cc1c(NS(=O)(=O)c2cccc3nsnc23)c(=O)n(-c2ccccc2)n1C | -1.7 | 1.2 | -8.0 | -10.7
COc1ccc(C2=NOC(CN3C(=O)c4ccccc4S3(=O)=O)C2)cc1 (stereo not drawn) | 67.3* | 1.2 | 6.1 | 35.2
COC(=O)c1ccc(C(NC(=O)OCc2ccccc2)/C(F)=C/[C@@H](C)C(=O)NCc2cc(F)cc(F)c2)cc1 (stereo partly drawn) | x | 1.1 | x | x
CS(=O)(=O)N(CC(=O)N1CCN(c2cccc(Cl)c2)CC1)c1cccc(F)c1 | 1.3 | 1.1 | -3.6 | 24.5
O=C(Nc1cccnc1)c1ccc(COc2ccccc2Br)o1 | 1.5 | 1 | 20.7* | 16.0
Cc1c(C#N)c2ccccc2n1CC(=O)N1CCCC1 | -0.3 | 1.2 | -4.5 | -19.6
CCOC(=O)c1sc(NC(=O)COC(=O)Cn2cnc3ccccc32)c(C(=O)OCC)c1C | -5.7 | 0.9 | 0.4 | -6.5
CCc1nnc(NC(=O)C2COc3ccccc3O2)s1 (stereo not drawn) | x | 1.1 | x | x
CCCNC(=O)c1ccc(SC)cc1OC | -0.8 | 0.9 | 0.2 | -3.9
CC1(C)CC(=O)C(C=Nc2ccc3cn[nH]c3c2)=C(O)C1 | 24.4 | 1.3 | 2.3 | -10.6
O=C(Nc1cccc(NC(=O)C2CC3CCCC(C2)C3=O)n1)C1CC2CCCC(C1)C2=O (stereo not drawn) | -0.6 | 1.1 | -3.8 | -10.7
CCOC(=O)c1cnc2ccc(Cl)cc2c1N1CCN(C)CC1 | -0.2 | 1.1 | 31.8* | 7.4
COc1ccc(NC(=O)CN(C)S(=O)(=O)c2cccs2)cc1 | 21.7 | 1.4 | -7.0 | 51.0*
c1ccc(Cn2c(-c3ccco3)nc3nc4ccccc4nc32)cc1 | 81.8* | 1.6 | -1.7 | 75.2*
FC(F)(F)C1=CC(c2ccc(Br)cc2)=NCCN1 | x | 1 | x | x
CCCCOc1ccc(-c2ncc(Cl)cn2)cc1 | 25.4 | 1.4 | -2.7 | -1.9
SMILES | SF-1 act | MT1-MMP txn act | JNK3 inh | RORa activator
Nc1nc2c(s1)CCc1c-2cnn1-c1ccccc1 | 91.1* | 1.3 | -0.6 | 16.8
CC(C)(C)c1ccc(-c2conc2N)cc1 | 51.6* | 1 | 1.3 | 23.0
CC(C)Oc1cc(O)c2c(=O)c(-c3ccc(O)cc3)coc2c1 | 58.3* | 1 | -0.5 | 45.7
COC(=O)c1ccc(NC(=O)CN(c2ccc(OC)cc2)S(C)(=O)=O)cc1 | 74.8* | 1.9 | 3.8 | 66.4*
CCOc1ccccc1C(=O)N1CCN=C1SCc1cccnc1 | -31.6 | 1.1 | 7.7 | -5.9
c1ccc(-n2cnnc2SCc2cn3ccsc3n2)cc1 | -5.5 | 1.1 | -0.6 | -20.5
O=C(NCc1ccccc1)C(c1ccncc1)N(C(=O)c1csnn1)C1CC1 (stereo not drawn) | x | 1.3 | x | x
Fc1ccccc1CSc1nnc(-c2ccccc2)o1 | 57.8* | 0.9 | 10.4 | 41.2
Clc1cc(Cl)c2nc(N3CCCC3)sc2c1 | 60.1* | 1.5 | 2.3 | 40.8
CSc1ccc(CNc2ccccn2)cc1 | 17.4 | 1.5 | 1.1 | 61.4*
Nc1c(C(=O)NC2CCCCC2)nsc1C(=O)OCC(=O)NC1CCCCC1 | -0.2 | 1 | 1.9 | -5.7
Cn1cc(S(=O)(=O)NCc2ccco2)c(=O)n(C)c1=O | 0.2 | x | -1.9 | 1.1

Bioassay records from PubChem.
